Experimental findings from ChEMBL document CHEMBL3616369, “N-O-Isopropyl Sulfonamido-Based Hydroxamates as Matrix Metalloproteinase Inhibitors: Hit Selection and in Vivo Antiangiogenic Activity” (J Med Chem, 2015) are described below.

Active and inactive are the calls of the source. The calls are words filed in the database; no cut-off is given here.

By IC50 is commonly meant the point on the concentration scale where inhibition reaches its midpoint.

The subject of assay [1] is HUVEC. In words: Inhibition of PMA-stimulated MMP2 protein expression in human HUVEC after 24 hrs by Western blot analysis relative to control. Format: functional. The method, boiled down: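 HUVEC (2x10^6) seeded, attached one day, starved 6 h in serum-free medium with 2% BSA. Pre-treated 3 h with 30 nM PMA, then exposed to inhibitor (10 µM) or DMSO vehicle for 24 h. Conditioned media and cell proteins collected. Equal protein on 10% SDS-PAGE, PVDF blot, milk block, anti-MMP-2, MMP-9 and β-actin antibodies, HRP/ECL detection.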
On the technique in general: A western blot detects proteins with antibodies after separation by electrophoresis.

The target in assay [2] is T1, Interstitial collagenase (Homo sapiens, UniProt P03956).
T1 sequence (P03956 whole entry): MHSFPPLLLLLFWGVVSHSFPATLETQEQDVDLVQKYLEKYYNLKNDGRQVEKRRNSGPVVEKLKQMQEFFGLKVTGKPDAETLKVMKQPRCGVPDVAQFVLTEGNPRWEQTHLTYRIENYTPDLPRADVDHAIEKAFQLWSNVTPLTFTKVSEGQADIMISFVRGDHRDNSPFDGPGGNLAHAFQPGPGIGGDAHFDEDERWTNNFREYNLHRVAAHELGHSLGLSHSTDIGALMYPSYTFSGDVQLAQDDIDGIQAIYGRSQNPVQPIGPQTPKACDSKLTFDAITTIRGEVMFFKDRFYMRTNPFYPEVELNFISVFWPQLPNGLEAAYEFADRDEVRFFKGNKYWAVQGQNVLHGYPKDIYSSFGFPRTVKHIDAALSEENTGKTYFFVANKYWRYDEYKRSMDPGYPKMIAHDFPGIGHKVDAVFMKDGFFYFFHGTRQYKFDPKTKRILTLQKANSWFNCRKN
In words: Inhibition of recombinant human activated-MMP1 using Mca-Lys-Pro-Leu-Gly-Leu-Dap(Dnp)-Ala-Arg-NH2 as fluorogenic substrate incubated for 4 hrs followed by substrate addition measured every 10 secs for 20 mins by fluorometric assay. The method, boiled down: (§1)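 Recombinant human MMPs. Pro-forms activated with APMA: MMP-2 2 mM 1 h, MMP-9 1 mM 1 h, MMP-1 2 mM 2 h, MMP-13 1 mM 35 min, all 37 °C. MMP-3 activated with trypsin 4.4 µg/mL 30 min, then soybean trypsin inhibitor. Final enzyme 0.5 (MMP-2), 1.3 (MMP-9), 1.0 (MMP-14cd), 2.0 (MMP-1), 0.66 (MMP-13), 5 nM (MMP-3). Preincubated with inhibitor 4 h at 25 °C in Tris 50 mM pH 7.5, NaCl 150 mM, CaCl2 10 mM, Brij 35 0.05%, DMSO 1%. Substrate 2 µM final; fluorescence (ex 325/em 395 nm) every 10 s for 20 min. IC50 from vi/vo = 1/(1+[I]/IC50).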

For assay [3], the target named is T2, 72 kDa type IV collagenase (Homo sapiens, UniProt P08253). Kind of assay: Inhibition of recombinant human activated-MMP2 using Mca-Lys-Pro-Leu-Gly-Leu-Dap(Dnp)-Ala-Arg-NH2 as fluorogenic substrate incubated for 4 hrs followed by substrate addition measured every 10 secs for 20 mins by fluorometric assay. The method, boiled down:
as §1
Target sequence in this assay (P08253 whole entry): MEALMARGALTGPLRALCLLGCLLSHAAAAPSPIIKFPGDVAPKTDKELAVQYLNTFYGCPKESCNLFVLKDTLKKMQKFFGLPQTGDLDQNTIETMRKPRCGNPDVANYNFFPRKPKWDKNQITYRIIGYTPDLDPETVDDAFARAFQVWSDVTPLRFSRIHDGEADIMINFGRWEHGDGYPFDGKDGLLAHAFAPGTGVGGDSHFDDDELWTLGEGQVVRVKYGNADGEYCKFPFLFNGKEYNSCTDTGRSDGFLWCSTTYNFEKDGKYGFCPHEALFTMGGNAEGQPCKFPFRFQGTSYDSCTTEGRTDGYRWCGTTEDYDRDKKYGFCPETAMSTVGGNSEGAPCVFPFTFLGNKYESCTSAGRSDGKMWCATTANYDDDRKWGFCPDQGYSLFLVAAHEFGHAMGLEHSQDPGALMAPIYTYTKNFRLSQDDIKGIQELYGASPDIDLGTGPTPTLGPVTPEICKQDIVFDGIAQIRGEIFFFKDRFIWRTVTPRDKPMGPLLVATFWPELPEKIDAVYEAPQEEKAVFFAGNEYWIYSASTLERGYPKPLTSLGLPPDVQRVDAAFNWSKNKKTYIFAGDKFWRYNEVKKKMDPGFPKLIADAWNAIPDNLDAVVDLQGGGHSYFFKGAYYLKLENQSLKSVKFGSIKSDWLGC

Assay [4] relates to HUVEC. In words: Inhibition of PMA-stimulated MMP2 mRNA expression in human HUVEC after 24 hrs by QT-PCR analysis. Format: functional, cell-based. A digest of the protocol: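 HUVEC starved, PMA pre-treated (30 nM, 3 h), then exposed to inhibitor for 24 h before RNA extraction. Real-time PCR with SYBR Green, 45 cycles (95 °C 10 s, 60 °C 15 s, 72 °C 15 s), with melting-curve check.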

The subject of assay [5] is HUVEC. In words: Inhibition of FBS-induced network efficiency of human HUVEC assessed as reduction of number of meshes at 0.001 to 10 uM after 6 hrs by matrigel assay. Format: functional, cell-based. A digest of the protocol: (§2)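 Matrigel (10 mg/mL) polymerized 1 h at 37 °C. HUVEC (50x10^4/well) in complete medium with 10% FBS, with or without inhibitor at various concentrations, layered on top. After 6 h, capillary-like organization imaged by inverted microscope; mesh number counted as tubulogenic efficiency.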

Assay [6] relates to HUVEC. In words: Inhibition of FBS-induced capillary-like network organization in human HUVEC at 0.001 to 10 uM after 6 hrs by matrigel assay. Format: functional, cell-based. A digest of the protocol: as §2
The target in assay [7] is Collagenase 3 (Homo sapiens, UniProt P45452). Kind of assay: Inhibition of recombinant human activated-MMP13 using Mca-Lys-Pro-Leu-Gly-Leu-Dap(Dnp)-Ala-Arg-NH2 as fluorogenic substrate incubated for 4 hrs followed by substrate addition measured every 10 secs for 20 mins by fluorometric assay. A digest of the protocol:
as §1

The target of assay [8] is T2, 72 kDa type IV collagenase. Kind of assay: Inhibition of MMP2 gelatinase activity in human HUVEC at 0.001 to 10 uM by gel zymography. A digest of the protocol:
(§3)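 Gelatin zymography on 10% polyacrylamide gels with 0.1% gelatin and SDS, samples unheated. Gels renatured 30 min at room temperature. Either untreated-HUVEC conditioned medium run and gel lane slices developed overnight at 37 °C in developing buffer containing inhibitor, or medium from inhibitor-treated HUVEC developed overnight without inhibitor. Coomassie stained; bands quantified by densitometry.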
Target sequence in this assay (P08253 110-660 limits assumed): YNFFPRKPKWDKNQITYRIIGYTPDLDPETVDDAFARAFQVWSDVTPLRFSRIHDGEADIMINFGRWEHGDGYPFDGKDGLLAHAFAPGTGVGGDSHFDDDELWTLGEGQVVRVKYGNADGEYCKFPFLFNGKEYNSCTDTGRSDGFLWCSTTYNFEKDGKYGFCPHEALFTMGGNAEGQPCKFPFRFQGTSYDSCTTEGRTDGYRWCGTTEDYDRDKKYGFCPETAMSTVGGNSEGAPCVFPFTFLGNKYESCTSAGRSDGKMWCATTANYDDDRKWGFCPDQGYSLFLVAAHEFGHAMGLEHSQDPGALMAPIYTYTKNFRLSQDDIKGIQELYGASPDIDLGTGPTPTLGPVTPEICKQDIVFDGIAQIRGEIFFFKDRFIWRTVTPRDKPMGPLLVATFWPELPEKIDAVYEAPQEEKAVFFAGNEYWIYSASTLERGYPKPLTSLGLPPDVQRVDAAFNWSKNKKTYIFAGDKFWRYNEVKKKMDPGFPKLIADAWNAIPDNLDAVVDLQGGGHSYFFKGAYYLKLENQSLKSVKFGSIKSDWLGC

Assay [9] relates to HUVEC. Kind of assay: Inhibition of FBS-induced cell invasion in human HUVEC at 0.001 to10 uM after overnight incubation using modified Boyden chambers. Format: functional, cell-based. The method, boiled down:
(§4)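 Modified Boyden chamber. HUVEC (5x10^4), PBS-washed, in serum-free medium with or without inhibitor in upper compartment; 10% FBS or serum-free medium below. 8 µm polycarbonate filters coated with collagen 50 µg/mL (migration, 6 h) or matrigel 1 mg/mL (invasion, overnight). Cells on lower surface ethanol-fixed, stained, counted blind in eight fields. Three experiments in duplicate; one-way ANOVA.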

The target of assay [10] is T3, Matrix metalloproteinase-9 (Homo sapiens, UniProt P14780). In words: Inhibition of recombinant human activated-MMP9 using Mca-Lys-Pro-Leu-Gly-Leu-Dap(Dnp)-Ala-Arg-NH2 as fluorogenic substrate incubated for 4 hrs followed by substrate addition measured every 10 secs for 20 mins by fluorometric assay. The method, boiled down:
as §1

The target in assay [11] is Matrix metalloproteinase-14 (Homo sapiens, UniProt P50281). In words: Inhibition of recombinant human catalytic domain MMP14 using Mca-Lys-Pro-Leu-Gly-Leu-Dap(Dnp)-Ala-Arg-NH2 as fluorogenic substrate incubated for 4 hrs followed by substrate addition measured every 10 secs for 20 mins by fluorometric assay. A digest of the protocol: as §1
The test system of assay [12] is HUVEC. In words: Inhibition of cell migration in human HUVEC at 0.001 to 10 uM after 6 hrs using modified Boyden chambers. Format: functional, cell-based. The method, boiled down:
as §4

Assay [13] has as its target T3, Matrix metalloproteinase-9. Kind of assay: Inhibition of MMP9 gelatinase activity in human HUVEC at 0.001 to 10 uM by gel zymography. The method, boiled down: as §3
Assay [14] addresses Stromelysin-1 (Homo sapiens, UniProt P08254). In words: Inhibition of recombinant human activated-MMP3 using Mca-Lys-Pro-Leu-Gly-Leu-Dap(Dnp)-Ala-Arg-NH2 as fluorogenic substrate incubated for 4 hrs followed by substrate addition measured every 10 secs for 20 mins by fluorometric assay. The method, boiled down:
as §1

The subject of assay [15] is U-87 MG. In words: Antiinvasive activity in human U87MG cells after 24 hrs by Transwell matrigel assay. Format: functional, U-87MG ATCC.
Assay [16] has as its system HUVEC. In words: Inhibition of FBS-induced cell invasion in human HUVEC after overnight incubation using modified Boyden chambers. Format: functional, cell-based. A digest of the protocol:
as §4

Assay [17] has as its target T2, 72 kDa type IV collagenase. In words: Inhibition of MMP2 gelatinase activity in human HUVEC by gel zymography. A digest of the protocol: as §3
Target sequence in this assay (P08253 110-660 limits assumed): as above
Assay [18] addresses T3, Matrix metalloproteinase-9. The note with it: HUVEC, 0.1 uM.
Assay [19] addresses T3, Matrix metalloproteinase-9. In words: Inhibition of MMP9 gelatinase activity in human HUVEC by gel zymography. A digest of the protocol: as §3
Assay [20] deals with T2, 72 kDa type IV collagenase. In words: Inhibition of MMP2 gelatinase activity in human HUVEC at 0.1 uM by gel zymography. A digest of the protocol: as §3
Target sequence in this assay (P08253 110-660 limits assumed): as above

T3 sequence (P14780 whole entry): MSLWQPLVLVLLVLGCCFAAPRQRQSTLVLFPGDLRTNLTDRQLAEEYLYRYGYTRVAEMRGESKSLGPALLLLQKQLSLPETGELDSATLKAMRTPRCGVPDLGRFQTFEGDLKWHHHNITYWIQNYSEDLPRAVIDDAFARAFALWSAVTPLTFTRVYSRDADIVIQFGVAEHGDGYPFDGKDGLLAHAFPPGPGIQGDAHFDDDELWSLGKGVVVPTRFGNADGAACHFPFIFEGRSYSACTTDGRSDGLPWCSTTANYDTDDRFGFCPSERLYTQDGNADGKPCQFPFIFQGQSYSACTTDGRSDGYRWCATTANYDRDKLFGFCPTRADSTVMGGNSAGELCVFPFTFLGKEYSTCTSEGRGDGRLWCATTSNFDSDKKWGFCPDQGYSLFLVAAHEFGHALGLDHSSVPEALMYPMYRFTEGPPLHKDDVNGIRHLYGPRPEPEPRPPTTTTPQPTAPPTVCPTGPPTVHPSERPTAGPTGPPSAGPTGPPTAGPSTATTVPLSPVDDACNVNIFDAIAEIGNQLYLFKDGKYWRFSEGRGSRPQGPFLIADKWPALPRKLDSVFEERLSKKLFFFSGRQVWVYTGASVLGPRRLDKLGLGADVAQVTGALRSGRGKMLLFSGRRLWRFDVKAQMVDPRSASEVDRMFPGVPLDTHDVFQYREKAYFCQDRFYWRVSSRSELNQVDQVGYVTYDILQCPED
Sequence of Stromelysin-1 (P08254 whole entry): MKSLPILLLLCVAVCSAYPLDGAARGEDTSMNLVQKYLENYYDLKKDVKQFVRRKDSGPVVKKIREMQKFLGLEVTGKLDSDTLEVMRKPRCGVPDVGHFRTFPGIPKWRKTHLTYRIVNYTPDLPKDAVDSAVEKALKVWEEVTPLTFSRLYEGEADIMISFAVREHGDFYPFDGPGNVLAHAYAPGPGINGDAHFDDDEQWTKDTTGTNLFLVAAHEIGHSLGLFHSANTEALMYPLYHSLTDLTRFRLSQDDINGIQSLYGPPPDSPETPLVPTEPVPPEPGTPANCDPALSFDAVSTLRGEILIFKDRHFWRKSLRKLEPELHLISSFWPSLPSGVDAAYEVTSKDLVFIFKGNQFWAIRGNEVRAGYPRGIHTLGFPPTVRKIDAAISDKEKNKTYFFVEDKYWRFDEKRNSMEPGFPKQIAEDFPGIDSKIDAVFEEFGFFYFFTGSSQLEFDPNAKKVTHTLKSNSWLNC

`CC(=O)NCC[C@H](C(=O)NO)N(OC(C)C)S(=O)(=O)c1ccccc1`: the “fold change (FC)” value in [1] is 0.9. Moreover, the IC50 in [2] stood at 26000 nM; in [3] it was 590 nM; in assay [7] it was 1800 nM; in [10] it was 3900 nM; in [11] it was 5500 nM. Moreover, the inhibition result in assay [4], in assay [5], in assay [6], in [8], in assay [9] and in [12] was “inactive” in each case. Also, in assay [13], the inhibition result is “inactive”.

As to `CC(=O)NCC[C@H](C(=O)NO)N(OC(C)C)S(=O)(=O)c1ccc(-c2ccccc2)cc1`, the IC50 in [2] turned out to be 280 nM; in [10], 6.5 nM; in assay [14] it was 47 nM.

For the compound `CC(C)ON([C@H](CCNC(=O)Cc1ccccc1)C(=O)NO)S(=O)(=O)c1ccc(-c2ccccc2)cc1`, the IC50 was 1300 nM in [2], 1.4 nM in [3], 6.4 nM in assay [10] and 120 nM in assay [14].

In turn, `CC(C)ON([C@@H](C(=O)NO)C(C)C)S(=O)(=O)c1ccc(-c2ccccc2)cc1` gave an Activity in assay [15] of 48%.

For the compound `CC(C)ON([C@H](CCNS(C)(=O)=O)C(=O)NO)S(=O)(=O)c1ccc(-c2ccccc2)cc1`, the IC50 in assay [2] worked out at 320 nM; in assay [3] it was 1 nM; in [10], 8.6 nM; in assay [14], 71 nM.

Regarding `CC(C)ON([C@H](CCNC(=O)c1ccccc1)C(=O)NO)S(=O)(=O)c1ccc(-c2ccccc2)cc1`, the IC50 was determined as 780 nM in [2], 1.5 nM in assay [3], 9 nM in assay [10] and 450 nM in [14].

In the case of `COc1ccc(-c2ccc(S(=O)(=O)N(OC(C)C)[C@H](CCNC(C)=O)C(=O)NO)cc2)cc1`, the IC50 in assay [2] is 660 nM; in [10], 2 nM; in assay [11], 23 nM; in assay [14], 20 nM. Further, the inhibition result in assay [5], in assay [6], in assay [18], in [12] and in [20] was “Active” throughout. Also, the inhibition result in [16], in [17] and in [19] was “Dose-dependent effect” throughout.

`COc1ccc(-c2ccc(S(=O)(=O)N(OC(C)C)[C@H](CCNC(=O)Cc3ccccc3)C(=O)NO)cc2)cc1`: the IC50 came to 1400 nM in assay [2], 2.9 nM in assay [10], 25 nM in [11] and 36 nM in assay [14].
